# Assay outcomes deposited in PubChem by several laboratories.
# KCNQ1 act = potentiators or activators of KCNQ1 channel, primary screen, cell-based, thallium flux, high-throughput. 310,000 tested, 0.35% active. B-score at 10 µM. AID 2648, 2010. CHO-K1 KCNQ1, thallium flux FluxOR fluorescence; active compounds read high. Potassium voltage-gated channel subfamily KQT member 1 (Homo sapiens), P51787;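 active = fluorescence ratio B-score, a plate-corrected score, at least three library SD, with initial intensity B-score within 5 SD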
#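 Material: CHO-K1 cells stably expressing KCNQ1. Medium: assay buffer for compound exposure, DMSO matched across wells. Reagent: K+/Tl+ depolarizing stimulus. Compound dosing: single-concentration screen. Times: 37 °C overnight plating, 90-min dark dye load, 20-min compound pretreatment. Technique: FluxOR Tl+ flux fluorescence.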
# KCNK9 inh = KCNK9 potassium channel inhibitors, primary screen, HEK293 cells, thallium flux | Potassium channel subfamily K member 9 (Homo sapiens), Q9NPC2 | FluxOR thallium flux fluorescence; active compounds read low | B-score at 10 µM | 310,000 tested, 1.2% active;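 active = ratio B-score over 3 SD below the library mean, with starting fluorescence within 5 SD of its mean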;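 note: negative B-score means less thallium flux so channel inhibition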
# Target sequence (Q9NPC2 whole entry, looked up): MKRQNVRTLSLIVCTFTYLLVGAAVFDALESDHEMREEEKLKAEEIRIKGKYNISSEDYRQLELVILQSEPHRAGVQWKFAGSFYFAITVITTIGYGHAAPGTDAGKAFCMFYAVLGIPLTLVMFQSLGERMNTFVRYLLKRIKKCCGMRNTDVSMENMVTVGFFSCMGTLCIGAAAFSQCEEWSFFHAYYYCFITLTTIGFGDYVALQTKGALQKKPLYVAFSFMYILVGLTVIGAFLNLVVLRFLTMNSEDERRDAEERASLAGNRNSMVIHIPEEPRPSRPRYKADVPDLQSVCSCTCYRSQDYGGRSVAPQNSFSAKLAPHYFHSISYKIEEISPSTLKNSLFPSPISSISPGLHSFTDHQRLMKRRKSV
# KCNQ1 inh = inhibitors of human KCNQ1 channel, primary screen, cell-based, thallium flux, high-throughput. CHO-K1 KCNQ1, FluxOR thallium flux fluorescence; active compounds read high. B-score at 10 µM. 310,000 tested, 1.3% active. AID 2642, 2010;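 active = compounds whose thallium flux B-score, printed positive for inhibition, exceeds three library SD while starting fluorescence stays within three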;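 note: channel opened by potassium depolarization with thallium stimulus after 20 min compound exposure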
# KCNK3 inh = human KCNK3 channel inhibitors, primary screen, CHO cells, FluxOR thallium flux, B-score; Potassium channel subfamily K member 3 (Homo sapiens), O14649; 340,000 tested, 0.84% active; FluxOR fluorescence; active compounds read low; B-score at 10 µM; AID 602410, 2012;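 active = B-score under library mean minus 4 SD, starting fluorescence ratio at most library mean plus 5 SD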;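 note: more negative B-score means stronger inhibition of thallium flux through KCNK3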
# hERG rescue = hERG rescue from dofetilide block, primary screen, cell-based, CHO-hERG, FluxOR thallium flux, dofetilide IC70; Voltage-gated inwardly rectifying potassium channel KCNH2 (Homo sapiens), Q12809; dofetilide IC70 present; 310,000 tested, 0.51% active; activation (rescue from dofetilide block), less the hit threshold, % at 10 µM;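 active = activation above the mean of controls blocked by dofetilide plus 5 SD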;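 note: thallium influx through hERG after potassium depolarization seen as dye fluorescence rise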
# Cl transport mod = KCC2 cotransporter modulators, thallium flux, primary screen, cell-based, HEK293 KCC2, FluoZin-2 fluorescence, MLSMR. Solute carrier family 12 member 5 (Homo sapiens), Q9H2X9. KCC2 cells, thallium flux FluoZin-2 fluorescence. B-score of Tl+ flux slope (higher = more flux/activation; lower = inhibition) at 10 µM. 190,000 tested, 2.2% active. AID 1456, 2008;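 active = thallium flux slope and its plate-corrected score both differing from the plate sample mean at a set confidence after two filtering rounds, in either direction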;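 note: slope of fluorescence scaled to starting intensity during 10 to 20 s after thallium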
# * marks the source's active call; other numbers are inactive results; i = inactive; nt = no result given. Only some compounds are listed: those with a hit (about 4.1% of all), similar ones and a draw of the others.
SMILES,KCNQ1 act,KCNK9 inh,KCNQ1 inh,KCNK3 inh,hERG rescue,Cl transport mod
O=C(CSCSCC(=O)Nc1ccc2c(c1)OCO2)Nc1ccc2c(c1)OCO2,i,i,i,i,5.0*,0.82
Cc1ccc(C)c2sc(NC(=O)C3CC3)nc12,i,i,i,i,-6,nt
O=c1c(-c2cccc([N+](=O)[O-])c2)[n+]([O-])c2ccccc2n1O,i,i,i,i,-10,-0.48
CN(C)c1ccc(NC(=O)Cn2ncn3c(cc4ccccc43)c2=O)cc1,i,i,i,i,8.9*,0.67
CCN(CC)C(=O)[C@H]1C[C@H](CC(=O)NCCN2CCOCC2)C(=O)N2CCc3c([nH]c4cc(CCC(=O)N(C)C)ccc34)[C@]12C,nt,nt,nt,i,nt,nt
O=C(OCCc1cc2ccccc2c(=O)o1)c1cccc(Br)c1,nt,nt,nt,-8.8*,nt,nt
O=C1c2ccccc2NC(c2ccc(-c3ccc(Br)cc3)o2)N1O (stereo not given),i,i,i,i,-13,8.6*
COC(=O)CCCCCN1C(=O)NC(C2CC2)C(C(=O)OCc2ccccc2)=C1C (stereo not given),i,i,i,i,-18,nt
COc1ccc(-[n+]2c(C)cc(/C=C3\Sc4ccccc4N3C)cc2C)cc1,i,i,23*,i,-46,i
COc1ccc(S(=O)(=O)N(C)C)cc1NC(=O)Cc1ccc(S(=O)(=O)N2CCOCC2)s1,nt,nt,nt,i,nt,nt
Nc1c(C(=O)Nc2cccc(F)c2)nnn1-c1ccc2c(c1)OCCO2,i,i,i,i,-1,nt
COc1ccccc1CCNC(=O)CSc1nc(=O)[nH]c2c1CCC2,i,i,i,i,-11,nt
O=C(NCC1CCCO1)c1ccc2c(=O)n(CC3CCCO3)c(=S)[nH]c2c1 (stereo not given),i,i,i,i,-3,nt
O=C(COc1ccc(Br)cc1)N(Cc1ccco1)C1CCS(=O)(=O)C1 (stereo not given),i,i,i,i,-6,nt
Cc1ccc(C)c(C(=O)OCC(=O)Nc2cccc(S(=O)(=O)N3CCCCC3)c2)c1,nt,nt,nt,-9.6*,nt,nt
O=C(N/N=C/c1c(O)n(Cc2ccccc2)c(=O)c2ccccc12)c1cccnc1,i,i,i,i,-8,-3.2*
CCOC(=O)c1c(-c2ccc(C)o2)csc1NC(=S)NC(=O)c1cccs1,i,i,i,i,-1,6.3*
COc1ccc(/C=N/n2c(-c3cccs3)n[nH]c2=S)cc1,i,i,i,i,-7,31*
CC1CCC/C=C/C(=O)c2c(O)cc(O)cc2CC(=O)O1 (stereo not given),i,i,7*,i,-16,-0.26
CCc1ccc(/C=C/C(=O)c2cc(Br)ccc(=O)c2O)cc1,38*,i,i,i,0,8*
COc1ccc(CNc2ncnc3sccc23)cc1,i,i,i,i,-16,nt
O=C(O)COc1ccccc1C(Nc1cccnc1)c1cc(Cl)c2cccnc2c1O (stereo not given),i,i,i,i,-9,-0.94
Oc1c(CN2CCN(c3ccccn3)CC2)cc(Cl)c2cccnc12,i,i,i,i,-7,7*
Cc1ccc(C(=O)NNC(=O)CCCCC(=O)NNC(=O)c2ccc(C)cc2)cc1,9*,i,i,i,-1,nt
CCc1cc(C(=O)NNC(=S)Nc2cccc(C)c2)cs1,i,i,i,i,-13,9.3*
SMILES,KCNQ1 act,KCNK9 inh,KCNQ1 inh,KCNK3 inh,hERG rescue,Cl transport mod
Cc1ccc(S(=O)(=O)n2c(C)nc3cc(C)ccc32)cc1,i,i,i,i,-6,nt
O=C(N/N=C/c1cccnc1)c1cc(-c2ccc(Cl)cc2)nc2ccccc12,i,i,i,i,-9,nt
O=C1CSC(c2ccccn2)N1c1ccc(Cl)c(Cl)c1 (stereo not given),i,-7.6*,i,i,-9,-0.22
C[C@H](CO)N1C[C@H](C)[C@@H](CN(C)C(=O)Nc2ccc(C(F)(F)F)cc2)Oc2c(NC(=O)Nc3ccc4c(c3)OCO4)cccc2C1=O,nt,nt,nt,-9*,nt,nt
CC(=O)Nc1ccc(OCC(O)Cn2nc(C)nc2C)cc1 (stereo not given),i,i,i,i,5.5*,-0.45
CCC(Oc1ccccc1)C(=O)Nc1ccc(-c2nnc(-c3ccco3)o2)cc1 (stereo not given),i,-7.3*,i,i,-9,nt
CC1CCN(c2ccccc2NC(=S)NC(=O)c2ccco2)CC1,i,i,i,i,4,15*
CC[n+]1c(C=C2C=C(C)OC(C)=C2)sc2ccccc21,i,i,10*,i,-31,-0.092
CCCCc1sc(-c2c(C#N)c(N)nc3c2CCCCC3)cc1[N+](=O)[O-],i,-6.7*,i,i,-4,0.022
COc1ccc(C2(C)NC(=O)N(CC(=O)Nc3ccc(C)cc3Br)C2=O)cc1OC (stereo not given),i,i,i,i,-14,nt
COC(=O)N/N=C/c1cc(N=Nc2ccccc2Cl)ccc1O,i,-7.9*,i,i,-10,-0.025
CN1OC[C@@H]2CN[C@H](c3cccc(-c4ccc(C#N)cc4)c3)C[C@@H]21,nt,nt,nt,i,nt,nt
CCCCSc1nnc2c(n1)OC(C(=O)c1ccccc1)Nc1ccccc1-2 (stereo not given),i,i,i,nt,-16,-1.4
O=C(NC1CCN(Cc2ccccc2)CC1)c1cc(S(=O)(=O)N2CCOCC2)ccc1Cl,nt,nt,nt,i,nt,nt
O=C1/C(=N\S(=O)(=O)c2cccs2)C([n+]2ccc(CCCc3ccccc3)cc2)=C([O-])c2ccccc21,i,i,i,i,-10,-2.4
C=CCc1cc(Cl)ccc1OCCOCCNC(C)CC (stereo not given),i,i,i,i,-14,-0.33
O=C(Nc1ccc(S(=O)(=O)Nc2cnc3ccccc3n2)cc1)c1cc(F)c(F)cc1Cl,i,i,i,i,-14,nt
CCC(Sc1nc2ccncc2[nH]1)C(=O)Nc1cc(Cl)ccc1C (stereo not given),i,i,i,i,-9,nt
COc1ccc(CN2[C@@H](CC(=O)O)c3ccccc3S2(=O)=O)cc1,i,i,i,i,6.7*,nt
